Data set [1] has as its system prostate carcinoma cells. As to conditions: in vitro; cited from earlier work.
Data set [2] concerns glioma tumor. The note with it: mice; cited from earlier work.
Data set [3] is described as follows: Pharmacokinetic. The format is in vivo, Balb/c mice. The note with it: plasma; for Cmax: mice.
Data set [4] in a line: PND-1186 levels in tumor samples by HPLC and mass spectroscopy. The format is in vivo, Balb/c mice. The note with it: for maximal PND-1186 in tumors / time to maximal PND-1186 in tumors: subcutaneous 4T1 tumors.
In data set [5] the target is FAK Tyr-397 phosphorylation (pY397 FAK) (Mus musculus, UniProt P34152). Description: Immunoblotting of tumor FAK Tyr-397 phosphorylation in 4T1 tumors. In kind it is in vivo, Balb/c mice.
Sequence of FAK Tyr-397 phosphorylation (pY397 FAK) (P34152 whole entry): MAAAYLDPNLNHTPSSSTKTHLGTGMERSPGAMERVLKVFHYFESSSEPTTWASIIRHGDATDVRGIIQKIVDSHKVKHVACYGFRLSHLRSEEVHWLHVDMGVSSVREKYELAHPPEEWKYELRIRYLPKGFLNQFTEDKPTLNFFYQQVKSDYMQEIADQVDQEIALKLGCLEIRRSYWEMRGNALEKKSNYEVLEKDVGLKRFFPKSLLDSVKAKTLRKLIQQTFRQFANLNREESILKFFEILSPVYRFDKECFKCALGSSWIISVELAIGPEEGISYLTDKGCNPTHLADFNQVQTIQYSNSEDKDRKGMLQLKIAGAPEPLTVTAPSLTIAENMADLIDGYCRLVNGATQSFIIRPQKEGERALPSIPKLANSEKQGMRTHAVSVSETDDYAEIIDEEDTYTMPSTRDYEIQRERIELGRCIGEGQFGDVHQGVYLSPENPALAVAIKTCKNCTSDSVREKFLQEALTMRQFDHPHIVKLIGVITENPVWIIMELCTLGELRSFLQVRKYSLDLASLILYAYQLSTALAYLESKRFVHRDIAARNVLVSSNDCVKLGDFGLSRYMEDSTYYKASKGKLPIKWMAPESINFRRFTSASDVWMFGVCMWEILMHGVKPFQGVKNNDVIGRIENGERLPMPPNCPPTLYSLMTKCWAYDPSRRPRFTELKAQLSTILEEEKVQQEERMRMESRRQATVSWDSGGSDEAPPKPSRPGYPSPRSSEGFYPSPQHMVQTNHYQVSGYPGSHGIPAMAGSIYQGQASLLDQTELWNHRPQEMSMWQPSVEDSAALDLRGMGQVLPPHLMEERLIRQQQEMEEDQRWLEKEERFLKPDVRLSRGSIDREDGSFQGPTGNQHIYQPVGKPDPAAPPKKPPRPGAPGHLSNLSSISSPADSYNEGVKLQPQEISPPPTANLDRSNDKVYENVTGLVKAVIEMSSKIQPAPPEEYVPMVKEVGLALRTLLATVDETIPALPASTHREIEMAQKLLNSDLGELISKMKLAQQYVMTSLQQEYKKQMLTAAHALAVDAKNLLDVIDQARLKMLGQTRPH
In data set [6] the test system is p130Cas Tyr-410 phosphorylation (pY410Cas). Description: Immunoblotting of tumor p130Cas Tyr-410 phosphorylation in 4T1 tumors. The format is in vivo, Balb/c mice.
The subject of data set [7] is 4T1 orthotopic breast carcinoma tumors. Put plainly: Orthotopic 4T1 breast carcinoma tumor growth. In kind it is in vivo, Balb/c mice.
Data set [8] deals with 4T1 tumor blood vessels (CD31). Put plainly: Anti-CD31 staining of 4T1 orthotopic tumors. The format is in vivo, Balb/c mice. As to conditions: 150 mg/kg p.o. b.i.d.
Data set [9] relates to tumor-associated splenomegaly. Put plainly: Spleen weight in 4T1 tumor-bearing mice. The format is in vivo, Balb/c mice.
Data set [10] relates to TNFα-stimulated IL-6 production in 4T1 cells. Put plainly: IL-6 ELISA of TNFα-stimulated 4T1 cells. In kind it is cell-based, murine. The note with it: 0.25 to 1.0 µM, TNFα 10 ng/ml, 24 h. (In general: An ELISA detects its analyte on a solid surface through an enzyme-linked reagent.)
For data set [11], the system named is 4T1 lung metastases. Put plainly: Spontaneous 4T1 breast to lung metastasis. The format is in vivo, Balb/c mice. The note with it: 150 mg/kg p.o. b.i.d. for 15 days.
Data set [12] can be described thus: Body weight and toxicity in mouse studies. The format is in vivo.
Data set [13] is described as follows: Water solubility. In kind it is physicochemical.
Data set [14] concerns pY118 paxillin. Description: Immunoblotting of pY118 paxillin in orthotopic 4T1 tumors. In kind it is in vivo, Balb/c mice. The note with it: 0.5 mg/ml ad libitum. On the technique in general: A western blot detects proteins with antibodies after separation by electrophoresis.
In data set [15] the test system is MDA-MB-231 orthotopic tumors. Description: Orthotopic MDA-MB-231 tumor growth. The note with it: 0.5 mg/ml ad libitum, Day 27 (15 days of administration). The format is in vivo, SCID mice.
In data set [16] the target is FAK pY397 phosphorylation (Homo sapiens, UniProt Q05397). Description: Immunoblotting of FAK pY397 in MDA-MB-231 tumors. The format is in vivo. As to conditions: 0.5 mg/ml ad libitum. Summed up: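 From day 12 (palpable tumors), mice drank 5% sucrose or 0.5 mg/ml compound in 5% sucrose ad libitum. Tumor growth was followed to Day 70; final tumors were weighed and lysed for immunoblot of the FAK pY397 to total FAK ratio (n=11 control, 13 treated).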
Sequence of FAK pY397 phosphorylation (Q05397 whole entry): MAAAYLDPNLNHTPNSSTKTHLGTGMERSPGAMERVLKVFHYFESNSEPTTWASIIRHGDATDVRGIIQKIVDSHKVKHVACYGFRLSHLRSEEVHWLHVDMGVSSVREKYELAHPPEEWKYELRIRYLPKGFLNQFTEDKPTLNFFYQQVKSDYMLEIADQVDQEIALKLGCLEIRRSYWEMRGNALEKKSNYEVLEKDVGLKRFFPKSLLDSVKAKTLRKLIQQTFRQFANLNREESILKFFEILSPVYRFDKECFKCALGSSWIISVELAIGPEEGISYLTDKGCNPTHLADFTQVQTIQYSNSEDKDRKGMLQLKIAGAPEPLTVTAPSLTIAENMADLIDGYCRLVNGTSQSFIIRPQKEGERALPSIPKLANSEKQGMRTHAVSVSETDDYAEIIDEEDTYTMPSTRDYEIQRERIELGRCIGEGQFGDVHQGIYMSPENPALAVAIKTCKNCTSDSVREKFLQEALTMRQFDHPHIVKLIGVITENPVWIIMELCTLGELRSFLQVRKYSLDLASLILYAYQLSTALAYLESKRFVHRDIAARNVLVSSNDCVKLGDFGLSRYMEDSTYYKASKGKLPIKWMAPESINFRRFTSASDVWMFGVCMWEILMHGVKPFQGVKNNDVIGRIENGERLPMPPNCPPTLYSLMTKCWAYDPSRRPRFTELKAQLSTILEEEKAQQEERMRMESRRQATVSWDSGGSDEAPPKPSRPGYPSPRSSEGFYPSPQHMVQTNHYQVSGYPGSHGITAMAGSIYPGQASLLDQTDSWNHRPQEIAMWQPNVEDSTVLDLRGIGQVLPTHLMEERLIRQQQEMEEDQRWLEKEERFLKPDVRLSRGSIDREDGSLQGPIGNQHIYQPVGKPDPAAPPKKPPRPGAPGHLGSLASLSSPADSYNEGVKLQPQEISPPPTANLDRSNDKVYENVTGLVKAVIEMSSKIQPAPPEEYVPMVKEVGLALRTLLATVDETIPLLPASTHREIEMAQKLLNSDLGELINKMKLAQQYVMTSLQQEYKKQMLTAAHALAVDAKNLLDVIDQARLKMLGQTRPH

Data set [17] deals with MDA-MB-231 cells in lungs. Description: Experimental metastasis assay. In kind it is in vivo, nude mice. As to conditions: 150 mg/kg p.o. pre-administered, 1 and 6 h after cell injection.
The subject of data set [18] is suspended MDA-MB-231 cells. Description: Apoptosis assay. The format is cell-based, human. The note with it: concentrations up to 10 µM, within 6 h. Put shortly:
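Suspended MDA-MB-231 cells exposed to test compound or DMSO for 1 h or 6 h, then stained with FITC-annexin V for 30 min and analysed by flow cytometry within 1 h. Quadrant gates were set from autofluorescence (negative) and staurosporine 1 µM (positive) controls. Apoptosis is the percent of annexin V-positive cells.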

Data set [19] concerns cell motility. As to conditions: 0.1 to 1.0 µM; cited from earlier work.
The test system of data set [20] is adherent cell proliferation. The note with it: 1.0 µM; cited from earlier work.
The test system of data set [21] is carcinoma cells in three-dimensional culture. The note with it: 0.1 µM; cited from earlier work.
The test system of data set [22] is Src activity. The note with it: adherent or suspended 4T1 cells; cited from earlier work.
Data set [23] relates to subcutaneous human tumor xenografts. The note with it: oral administration; lung, prostate, pancreatic, glioma, colon, breast; cited from earlier work.
Data set [24] deals with lung carcinoma xenografts. The note with it: cited from earlier work.
Where [25] appears, read: 0.5 mg/ml ad libitum, orthotopic 4T1 tumors.

By Cmax is commonly meant the maximum level reached in the sampled fluid or tissue. As usually defined, the bioavailability is the share of a dose that reaches the circulation, judged against a reference dose that is usually intravenous. Lower therefore signals poor availability. By solubility is commonly meant how much of the substance goes into solution per volume.

Entries after “also recorded” stand apart in the source; their conditions may differ.

Consider `CS(=O)(=O)c1cccc(CNc2nc(Nc3ccc4c(c3)CCC(=O)N4)ncc2C(F)(F)F)c1` [PF-573,228], for which the “prostate carcinoma cell motility” value in data set [1] was “prevented prostate carcinoma cell motility in vitro”.
`CNC(=O)c1ccccc1Nc1nc(Nc2ccc(N3CCOCC3)cc2OC)ncc1Cl` [TAE-226]: the glioma tumor growth entry in data set [2] is “can prevent glioma tumor growth in mice”.
In the case of `CNC(=O)c1ccccc1Nc1cc(Nc2ccc(N3CCOCC3)cc2OC)ncc1C(F)(F)F` [PND-1186], the Cmax was 34.8 µM in data set [3] (30 mg/kg i.p.) and 117 µM in data set [3] (Balb/c, mouse, ip, 100 mg/kg, CMAX, 100 mg/kg i.p.). Besides, the bioavailability in data set [3] (Balb/c, mouse, ip, 30 mg/kg) was 31.1%; in [3] (Balb/c, mouse, ip, 100 mg/kg), 42.2%; in data set [3] (Balb/c, mouse, po, 150 mg/kg), 14.8%. For the same molecule, the concentration at 7 days in data set [3] (Balb/c, mouse, oral, 0.5 mg/ml) turned out to be 1.2 µM; in data set [4] (Balb/c, mouse, tumor, oral, 0.5 mg/ml), 522 ng/g. In addition, the results for the “maximal PND-1186 in tumors” value in data set [4] (30 mg/kg single i.p.) and in data set [4] (100 mg/kg single i.p.) were 0.75 µg/g and 16.1 µg/g, respectively. Moreover, the “time to maximal PND-1186 in tumors” value in data set [4] (30 mg/kg single i.p.) and in data set [4] (100 mg/kg single i.p.) was at most 1 h throughout. Moreover, the “FAK pY397 phosphorylation in primary 4T1 tumors” value in [5] (setting [25]) is listed as “sufficient to inhibit”. Also, in data set [5] (30 mg/kg single i.p., subcutaneous 4T1 tumors, 12 h), the “tumor FAK pY397 phosphorylation at 12 h” value is on record as “not significantly inhibited”. Also, the “p130Cas pY410 phosphorylation in primary 4T1 tumors” value in [6] (setting [25]) is “sufficient to inhibit”. Further, the “p130Cas Tyr-410 phosphorylation (pY410Cas) in tumors” value in data set [6] (100 mg/kg single i.p., subcutaneous 4T1 tumors, by 3 h) is reported as “significantly reduced”. Moreover, the “tumor size by caliper measurements versus control” value in data set [7] (0.5 mg/ml ad libitum, Day 13) was “tumor size was significantly different”; in data set [15], “control tumors were significantly larger”. In addition, the “reduction of final tumor volume compared to vehicle control” value in data set [7] (150 mg/kg p.o. b.i.d., 16 days) came to 3 fold. Further, in data set [7] (150 mg/kg p.o. b.i.d., Day 7), the “tumor volume compared to vehicle control” value is recorded as “significantly reduced tumor volume”. In addition, in [8], the “vascular differences by anti-CD31 staining” value is listed as “no major vascular differences”. In addition, the spleen size result in [9] (0.5 mg/ml ad libitum) is listed as “of normal size”. Besides, the spleen appearance result in [9] (150 mg/kg p.o. b.i.d.) was “healthy and indistinguishable from non-treated, non-tumor bearing mice”. Besides, the “spleen weight, vehicle-treated over PND-1186-treated mice” value in data set [9] (150 mg/kg p.o. b.i.d.) is above 2 fold. Further, the IL-6 release entry in data set [10] is “inhibited IL-6 release in a dose-dependent manner”. Also, in data set [11], the “mice with high lung metastatic burden” value is reported as “no mice with a high metastatic burden”. Also, in [12] (0.5 mg/ml ad libitum administration), the “toxicity or weight loss” value is reported as “no signs of toxicity or weight loss; also recorded: without toxicity or weight loss”. In data set [12] (150 mg/kg p.o. b.i.d., 4T1 tumor-bearing Balb/c mice), the “effect on total body weight” value is on record as “without affects on total body weight”. In [13], the solubility was above 20 mg/mL. Moreover, the “pY118 paxillin phosphorylation in tumors” value in data set [14] was “inhibited”. Besides, the “FAK pY397 phosphorylation in MDA-MB-231 tumors” value in [16] is given as “significantly reduce”. In data set [17], the “accumulation of tumor cells in the lungs” value is reported as “significantly inhibited the accumulation of tumor cells in the lungs”. The “MDA-MB-231 apoptosis by annexin V binding” value in data set [18] was “did not promote MDA-MB-231 apoptosis”. The cell motility result in data set [19] is on record as “prevents cell motility in a dose-dependent fashion”. Besides, in data set [20], the adherent cell proliferation result was “limited inhibitory effects on adherent cell proliferation”. For the same molecule, the “carcinoma cell apoptosis under three-dimensional culture conditions” value in data set [21] is listed as “selectively promotes carcinoma cell apoptosis”. The Src activity result in data set [22] is “does not inhibit Src activity”.
In the case of `CN(c1ncccc1CNc1nc(Nc2ccc3c(c2)CC(=O)N3)ncc1C(F)(F)F)S(C)(=O)=O` [PF-562,271], the “growth of subcutaneous human tumor xenografts” value in data set [23] was “reduces the growth”. Besides, the tumor microvessel density result in data set [24] is “reduced tumor microvessel density”.

The values above are taken from publication PMC2933309 (Cancer biology & therapy, 2010).
